This passage reports IC50, solubility and Activity results from ChEMBL document CHEMBL1150411, “4-(Phenylaminomethylene)isoquinoline-1,3(2H,4H)-diones as potent and selective inhibitors of the cyclin-dependent kinase 4 (CDK4)” (J Med Chem, 2008).

One data set has as its system HCT-116. Kind of data set: Antiproliferative activity against human HCT116 cells by SRB method. It counts as functional, cell-based.
Data set [1] relates to MCF7. Description: Antiproliferative activity against human MCF7 cells by SRB method. The class given is functional, cell-based.
A short description of data set [2]: Aqueous solubility at pH 7.4. It counts as physicochemical.
The target in data set [3] is Cyclin-dependent kinase 4/cyclin D1 (Homo sapiens, UniProt P11802). Kind of data set: Inhibition of CDK4/cyclin D1 expressed in Sf9 cells-baculovirus system assessed as retinoblastoma susceptibility gene product phosphorylation.
Cyclin-dependent kinase 4/cyclin D1, sequence (P11802 whole entry): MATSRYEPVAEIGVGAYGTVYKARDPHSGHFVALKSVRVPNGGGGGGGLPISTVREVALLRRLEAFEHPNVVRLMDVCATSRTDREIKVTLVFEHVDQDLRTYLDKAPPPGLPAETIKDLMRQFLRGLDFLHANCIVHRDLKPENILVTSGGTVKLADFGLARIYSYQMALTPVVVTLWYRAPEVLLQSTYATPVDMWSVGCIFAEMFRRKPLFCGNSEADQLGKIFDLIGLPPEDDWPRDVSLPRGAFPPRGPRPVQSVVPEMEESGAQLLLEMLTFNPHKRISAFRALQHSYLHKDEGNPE
Cyclin-dependent kinase 4/cyclin D1, sequence (P24385 whole entry, further chain): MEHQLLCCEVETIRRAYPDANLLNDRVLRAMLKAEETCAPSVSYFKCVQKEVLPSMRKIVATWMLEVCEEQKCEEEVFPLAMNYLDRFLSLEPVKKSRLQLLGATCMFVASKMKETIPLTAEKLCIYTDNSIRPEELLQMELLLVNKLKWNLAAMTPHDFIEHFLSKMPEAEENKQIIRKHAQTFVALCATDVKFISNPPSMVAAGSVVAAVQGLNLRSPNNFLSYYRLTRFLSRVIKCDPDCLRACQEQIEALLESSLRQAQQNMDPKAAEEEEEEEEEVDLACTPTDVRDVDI
Data set [4] addresses Cyclin-dependent kinase 1/cyclin B1 (Homo sapiens, UniProt P06493). Description: Inhibition of CDK1/Cyclin B1 expressed in Sf9 cells-baculovirus system assessed as retinoblastoma susceptibility gene product phosphorylation.
Data set [5] deals with Cyclin-dependent kinase 2 (Homo sapiens, UniProt P24941). Description: Inhibition of CDK2/cyclin E expressed in Sf9 cells-baculovirus system assessed as retinoblastoma susceptibility gene product phosphorylation.
The target of data set [6] is T1, Retinoblastoma-associated protein (Homo sapiens) (UniProt P06400).
T1 sequence (whole entry): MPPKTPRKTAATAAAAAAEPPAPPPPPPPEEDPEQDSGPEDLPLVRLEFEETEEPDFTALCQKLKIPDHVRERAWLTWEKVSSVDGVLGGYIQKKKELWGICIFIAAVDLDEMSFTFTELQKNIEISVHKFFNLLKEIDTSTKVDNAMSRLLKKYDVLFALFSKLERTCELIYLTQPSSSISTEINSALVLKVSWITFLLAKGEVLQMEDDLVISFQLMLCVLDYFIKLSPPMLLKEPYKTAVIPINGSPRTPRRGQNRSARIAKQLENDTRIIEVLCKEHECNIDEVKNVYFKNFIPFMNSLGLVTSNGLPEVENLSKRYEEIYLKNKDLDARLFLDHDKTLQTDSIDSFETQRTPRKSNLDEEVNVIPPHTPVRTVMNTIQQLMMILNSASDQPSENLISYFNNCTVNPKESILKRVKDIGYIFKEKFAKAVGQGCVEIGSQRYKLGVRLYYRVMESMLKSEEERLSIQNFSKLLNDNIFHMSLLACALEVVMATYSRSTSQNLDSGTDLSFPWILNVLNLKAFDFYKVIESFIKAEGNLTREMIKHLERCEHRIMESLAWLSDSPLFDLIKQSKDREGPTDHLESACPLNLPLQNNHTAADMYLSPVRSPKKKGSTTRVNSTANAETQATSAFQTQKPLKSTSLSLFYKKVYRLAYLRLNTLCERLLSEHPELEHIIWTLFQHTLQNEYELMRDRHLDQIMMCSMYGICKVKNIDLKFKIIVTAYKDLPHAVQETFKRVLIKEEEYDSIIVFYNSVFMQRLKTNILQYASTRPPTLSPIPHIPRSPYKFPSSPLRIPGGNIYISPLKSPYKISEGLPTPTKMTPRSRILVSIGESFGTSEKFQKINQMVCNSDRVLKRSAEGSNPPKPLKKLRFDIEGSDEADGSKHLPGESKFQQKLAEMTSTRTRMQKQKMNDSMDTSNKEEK
Kind of data set: Inhibition of retinoblastoma susceptibility gene product phosphorylation in human MCF7 cells after 24 hrs. The class given is cell-based. In a few lines:
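MCF-7 cells exposed to compound for 24 h at 37 °C. Extracts separated by SDS-PAGE and immunoblotted with Rb antibody, with the phosphorylated pRB band followed. Also checked with an antibody specific for phospho-Ser807/811 pRB.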

The subject of data set [7] is MCF7. Description: Cell cycle arrest in human MCF7 cells assessed as accumulation at G1 phase after 24 hrs by flow cytometry. The class given is functional, cell-based. The essentials:
(§1)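 MCF-7 cells in 6-well plates, exposed to compound for 24 h at 37 °C, then pulse-labelled with 10 µM bromodeoxyuridine for 30 min. Cells trypsinized, fixed in 80% methanol at -20 °C, acid-denatured and permeabilized, stained with anti-BrdU-FITC, counterstained with propidium iodide and run on flow cytometry. S-phase percentage taken from the propidium iodide histogram.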

The test system of data set [8] is MCF7. Kind of data set: Cell cycle arrest in human MCF7 cells assessed as accumulation at S phase at 0.1 uM after 24 hrs by flow cytometry. The class given is functional. In a few lines: as §1
Background: A flow cytometer gives signals particle by particle.

The test system of data set [9] is MCF7. Description: Cell cycle arrest in human MCF7 cells assessed as accumulation at S phase at 0.3 uM after 24 hrs by flow cytometry. The class given is functional. In a few lines:
as §1

The subject of data set [10] is MCF7. Kind of data set: Cell cycle arrest in human MCF7 cells assessed as accumulation at S phase at 1 uM after 24 hrs by flow cytometry. The class given is functional. In a few lines: as §1
Data set [11] has as its system MCF7. Description: Cell cycle arrest in human MCF7 cells assessed as accumulation at S phase at 3 uM after 24 hrs by flow cytometry. It counts as functional. In a few lines:
as §1

In data set [12] the test system is MCF7. Description: Decrease in cyclin D1 level in human MCF7 cells at 7.5 to 10 uM after 24 hrs by immunoblot analysis. The class given is functional. Details: scale not given: the % may be the effect or the level left. In a few lines:
(§2)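 MCF-7 cells incubated with or without compound for 24 h at 37 °C. Lysates made in Tris/NaCl/EDTA/NP-40/deoxycholate buffer containing PMSF, DTT, NaF and vanadate. 10-20 µg protein run on 8 or 10% SDS-PAGE and blotted to nitrocellulose. Probed with antibodies to each regulatory protein; actin antibody served as loading control.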
On the technique in general: Immunoblotting shows a protein as a band on a membrane.

For data set [13], the system named is MCF7. Description: Decrease in CDK4 level in human MCF7 cells at 7.5 to 10 uM after 24 hrs by immunoblot analysis. It counts as functional. More on the design: scale not given: the % may be the effect or the level left. In a few lines: as §2
Data set [14] relates to MCF7. Kind of data set: Decrease in CDK2 level in human MCF7 cells at 7.5 uM after 24 hrs by immunoblot analysis. It counts as functional. More on the design: scale not given: the % may be the effect or the level left. The essentials:
as §2

Data set [15] deals with MCF7. Description: Decrease in cyclin B level in human MCF7 cells at 4 uM after 24 hrs by immunoblot analysis. It counts as functional. Details: scale not given: the % may be the effect or the level left. In a few lines:
as §2

Data set [16] relates to MCF7. Description: Decrease in CDK1 level in human MCF7 cells at 7.5 uM after 24 hrs by immunoblot analysis. Details: scale not given: the % may be the effect or the level left. The class given is functional. In a few lines: as §2
For data set [17], the system named is MCF7. Kind of data set: Increase in cyclin E level in human MCF7 cells at >2 uM after 24 hrs by immunoblot analysis. The class given is functional. In a few lines: as §2
In data set [18] the test system is MCF7. Kind of data set: Decrease in p27 level in human MCF7 cells at 7.5 uM after 24 hrs by immunoblot analysis. It counts as functional. More on the design: scale not given: the % may be the effect or the level left. The essentials:
as §2

≈ marks a conversion by molar mass, not a printed value. Calls of active or inactive are those of the source. The calls are words filed in the database; no cut-off is given here. Bounds are passed on as bounds.

Cyclin-dependent kinase 1/cyclin B1, sequence (P06493 whole entry): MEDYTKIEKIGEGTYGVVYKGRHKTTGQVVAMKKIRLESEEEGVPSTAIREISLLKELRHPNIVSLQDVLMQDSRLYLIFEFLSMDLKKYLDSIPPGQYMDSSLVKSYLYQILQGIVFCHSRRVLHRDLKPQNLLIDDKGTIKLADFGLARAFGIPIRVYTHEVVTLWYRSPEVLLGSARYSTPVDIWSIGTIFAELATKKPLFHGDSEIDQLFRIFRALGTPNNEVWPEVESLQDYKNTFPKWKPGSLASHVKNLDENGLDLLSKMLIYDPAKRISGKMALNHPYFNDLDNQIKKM
Cyclin-dependent kinase 1/cyclin B1, sequence (P14635 whole entry, further chain): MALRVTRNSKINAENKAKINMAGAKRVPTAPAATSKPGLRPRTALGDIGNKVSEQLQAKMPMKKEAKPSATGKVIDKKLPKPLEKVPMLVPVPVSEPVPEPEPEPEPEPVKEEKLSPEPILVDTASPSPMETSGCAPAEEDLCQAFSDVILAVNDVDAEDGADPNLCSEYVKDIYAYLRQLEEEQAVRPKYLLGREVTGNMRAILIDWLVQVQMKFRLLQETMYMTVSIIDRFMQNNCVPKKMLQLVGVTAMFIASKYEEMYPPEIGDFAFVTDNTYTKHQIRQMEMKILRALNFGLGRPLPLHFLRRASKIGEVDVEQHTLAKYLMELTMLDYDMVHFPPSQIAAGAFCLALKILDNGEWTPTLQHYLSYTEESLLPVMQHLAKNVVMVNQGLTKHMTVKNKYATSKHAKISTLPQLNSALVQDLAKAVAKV

For the compound `C[C@@H]1CN(c2ccc(N/C=C3\C(=O)NC(=O)c4ccc(I)cc43)cc2)[C@@H](C)CN1C`, the IC50 with HCT-116 was 5 µM; with MCF7 [1], 1 µM; in [3], 3 µM; in [4], over 50 µM; in data set [5], over 50 µM. Moreover, the concentration in solution in [2] (solubility) came to 4 µg/mL (≈ 7.75 µM).

`O=C1NC(=O)c2ccc(Br)cc2/C1=C/Nc1ccc(CN2CCCCC2)cc1`: the IC50 was 5 µM with HCT-116; 3.1 µM with MCF7 [1]; 1.1 µM in [3]; over 50 µM in data set [4]; over 50 µM in data set [5]. Further, the Activity result in data set [6] was “Dose-dependent effect”; in the data set with MCF7 [8], 35%; in the data set on MCF7 [9], 34%; with MCF7 [10], 10%; with MCF7 [11], 2%; in the data set on MCF7 [12] it was 85%. The Activity in the data set on MCF7 [13] was 60%; with MCF7 [14] it was 55%; in the data set with MCF7 [15], 60%; in the data set with MCF7 [16] it was 40%; in the data set with MCF7 [17], 5%; in the data set with MCF7 [18] it was 45%. Besides, in the data set on MCF7 [7], the outcome was Active.

For the compound `C[C@@H]1CN(c2ccc(N/C=C3\C(=O)NC(=O)c4ccc(I)cc43)cc2)C[C@H](C)N1C`, the concentration in solution in [2] (solubility) was 4 µg/mL (≈ 7.75 µM). Further, the half-maximal inhibitory concentration (IC50) in [4] was over 50 µM.

As for `CN1CC2CC1CN2c1ccc(N/C=C2\C(=O)NC(=O)c3ccc(I)cc32)cc1` (stereo not given), the IC50 in the data set on HCT-116 is 1.9 µM; in the data set on MCF7 [1] it was 2.6 µM; in data set [3] it was 0.32 µM; in data set [4] it was over 50 µM; in data set [5] it was over 50 µM. In addition, the solubility in data set [2] was found to be 18 µg/mL (≈ 36 µM).

As for `C[C@@H]1CN(c2ccc(N/C=C3\C(=O)NC(=O)c4ccc(I)cc43)cc2)C[C@H](C)N1`, the concentration in solution in data set [2] (solubility) was 12 µg/mL (≈ 23.9 µM). The values for the IC50 in [3], in data set [4] and in data set [5] were 1 µM, over 50 µM and over 50 µM, respectively.

Take `CN1CCN(c2ccc(N/C=C3\C(=O)NC(=O)c4ccc(I)cc43)cc2)CC1`: in [2], the solubility was found to be 1 µg/mL (≈ 2.05 µM). For the same compound, in [4], the IC50 was over 50 µM.

Regarding `CN1CCN(c2ccc(N/C=C3\C(=O)NC(=O)c4ccc(Br)cc43)cc2)CC1`, the half-maximal inhibitory concentration (IC50) in the data set on HCT-116 is 3.1 µM; in the data set with MCF7 [1], 3 µM; in data set [4] it was over 50 µM. Further, the Activity entry in data set [6] is “Dose-dependent effect”; in the data set with MCF7 [8], 37%; in the data set on MCF7 [9] it was 32%; with MCF7 [10] it was 16%; with MCF7 [11], 3%. The result in the data set on MCF7 [7] was Active.

Compound `CC1CN(c2ccc(N/C=C3\C(=O)NC(=O)c4ccc(I)cc43)cc2)CCN1C` (stereo not given) displayed a solubility in [2] of 5 µg/mL (≈ 9.95 µM). Further, the half-inhibitory concentration (IC50) in data set [4] and in data set [5] was over 50 µM in each case.

Regarding `O=C1NC(=O)c2ccc(-n3cccc3)cc2/C1=C/Nc1ccc(CN2CCCCC2)cc1`, the half-inhibitory concentration (IC50) with HCT-116 was 2.7 µM; in the data set with MCF7 [1] it was 2.1 µM; in data set [3] it was 0.14 µM; in [4] it was over 50 µM; in data set [5], over 50 µM.

Turning to `CN1CCN(c2ccc(N/C=C3\C(=O)NC(=O)c4ccc(-n5cccc5)cc43)cc2)CC1`, the IC50 with HCT-116 was 1.5 µM; in the data set with MCF7 [1], 2.3 µM; in [3], 0.14 µM; in [4], over 50 µM; in data set [5] it was over 50 µM.

As a reminder, the IC50 is the concentration that gives 50% inhibition. In general, solubility refers to the dissolved amount per volume that the medium holds.
